Published values of several laboratories.
Target: Tyrosine-protein kinase Srms (SRMS, Homo sapiens, UniProt Q9H3Y6)

| SMILES | observed | method | concentration | remaining binding [%] |
| --- | --- | --- | --- | --- |
| COc1cnc(Nc2cccc(S(N)(=O)=O)c2)nc1N1CCN(c2ccccc2)C(=O)C1 | binding | competition with immobilised ligand | 1 µM | 90 |
| N[C@H]1CCN(c2nccc(-c3cnn4ncccc34)n2)C1 | binding | – | 1 µM | 88 |
| CCN1CCN(Cc2ccc(C(=O)Nc3ccc(C)c(Oc4ccc5c(c4)CC(=O)N5)c3)cc2C(F)(F)F)CC1 | binding | competition with immobilised ligand | 1 µM | 100 |
| O=C(NS(=O)(=O)c1ccc(NCC2CCOCC2)c([N+](=O)[O-])c1)c1ccc(N2CCN(Cc3ccc(C(F)(F)F)cc3-c3ccc(Cl)cc3)CC2)cc1Oc1cnc2[nH]ccc2c1 | cell-free assay | competition with immobilised ligand | 1 µM | 79 |
| CN(CCCC(F)(F)F)c1nccc(-c2cnn3ncccc23)n1 | binding | – | 1 µM | 100 |
| O=C(NCCCN1CCOCC1)c1ccc(Nc2ncc(Cl)c(-c3ccc(Cl)s3)n2)cc1 | binding | competition with immobilised ligand | 1 µM | 99 |
| CCOCCn1cc(C(=O)Nc2ccc(-n3nc(-c4cccnc4)cc3C(F)(F)F)cn2)ccc1=O | cell-free assay | competition with immobilised ligand | 1 µM | 79 |
| F[C@@H]1CCN(c2nccc(-c3cnn4ncccc34)n2)C1 | binding | – | 1 µM | 100 |
| Nc1ncc2c(n1)-c1c([nH]c3ccc(C#CC4CC4)cc13)CCCC2 | binding | competition with immobilised ligand | 1 µM | 92 |
| C[C@H]1CCN(c2nccc(-c3cnn4ncccc34)n2)C1 | binding | – | 1 µM | 71 |
| O=C(Nc1cccnn1)N1CCC(=Cc2cccc(Oc3ccc(C(F)(F)F)cn3)c2)CC1 | cell-free assay | competition with immobilised ligand | 1 µM | 95 |
| O=C(c1ccc(Nc2nccc(-c3cc4ccccc4s3)n2)cc1)N1CCC(N2CCCC2)CC1 | binding | competition with immobilised ligand | 1 µM | 73 |
| CSc1cccnc1N1CCN(Cc2nc3ccccc3[nH]2)CC1 | cell-free assay | competition with immobilised ligand | 1 µM | 100 |
| c1cncc(-c2cccc(Nc3nccc(NC4CCCCC4)n3)c2)c1 | binding | competition with immobilised ligand | 10 µM | 71 |
| CN(C)c1ncc(F)c(-c2cnn3ncccc23)n1 | binding | – | 1 µM | 81 |
| O=C(NCC1CCOCC1)c1n[nH]cc1NC(=O)c1c(F)cccc1F | binding | competition with immobilised ligand | 1 µM | 100 |
| O=C(N1CCS(=O)(=O)CC1)N1C[C@H](c2ccc(OC(F)(F)F)cc2)C[C@H](c2nc(C3CC3)no2)C1 | cell-free assay | competition with immobilised ligand | 1 µM | 100 |
| Cc1cnc(Nc2ccc(C(=O)N3CCC(N4CCCC4)CC3)cc2)nc1-c1cc2ccccc2s1 | binding | competition with immobilised ligand | 1 µM | 68 |
| CN(C)c1nccc(-c2cnc3ncccn23)n1 | binding | – | 1 µM | 63 |
| CC(C)(O)c1cncc(-c2nc3ccc(F)cc3n2C2CC2)c1 | cell-free assay | competition with immobilised ligand | 1 µM | 100 |
| CC1CCCN1c1nccc(-c2cnn3ncccc23)n1 (stereo not shown) | binding | – | 1 µM | 100 |
| CCCOc1ccc([C@@H]2[C@@H](C(=O)O)[C@H](c3ccc4c(c3)OCO4)CN2CC(=O)Nc2c(CC)cccc2CC)cc1 | cell-free assay | competition with immobilised ligand | 1 µM | 90 |
